Measurements from ChEMBL document CHEMBL3272238, “Synthesis and biological evaluation of fragmented derivatives of tetrahydroisoquinolines. 3. Trimetoquinol studies” (J Med Chem, 1976).
The source made the active and inactive calls.

How the values were obtained:
Cavia porcellus [1] = species: Cavia porcellus; experiment: Agonist activity at beta-adrenoceptor in guinea pig trachea assessed as […] of carbachol-induced contraction by force-displacement transducer analysis; format: tissue-based
Method in brief: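 Tissue strips held at 1 g tension in Krebs bicarbonate-glucose solution at 37°, equilibrated 1-1.5 h, then drug-induced tension changes recorded isometrically. Cumulative log-concentration curves were built, and the ED₅₀ (concentration giving half-maximal response) was read from each curve.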

Cavia porcellus [2] = species: Cavia porcellus; experiment: Chronotropic activity in guinea pig atrium assessed as increase in atrial rate by force displacement transducer analysis; format: functional, tissue-based; conditions: Cardiac atrium
Method in brief: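 Isolated right atrium given cumulative test doses, with rate recorded over 3 min per dose at 1- and 3-min readings. Chronotropic responses were expressed relative to the maximum from 10⁻⁵ M isoproterenol added at the end of each run. ED₅₀ (half-maximal) was taken from individual plots.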

Rattus norvegicus = species: Rattus norvegicus; experiment: Induction of lipolysis in Sprague-Dawley rat fat cells assessed as increase in glycerol level at 10^-8 to 10^-4 M; format: functional
Method in brief: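 Fat cells from epididymal tissue of nonfasted male rats (200–250 g) were isolated by collagenase digestion in Krebs bicarbonate with 3% BSA. Drug (1×10⁻⁸–3×10⁻⁴ M) was incubated 1 h at 37° in air, stopped with equal-volume 10% TCA, and glycerol assayed. Release was normalized to 10⁻⁶ M isoproterenol maximum; mean of N=3 ± SEM.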

Measured: Activity

COc1cc(CC(NC(C)C)c2ccc(O)c(O)c2)cc(OC)c1OC (stereo not given)
active: all assays above

CCNC(Cc1cc(OC)c(OC)c(OC)c1)c1ccc(O)c(O)c1 (stereo not given)
active: all assays above

COc1cc(CC(N)c2ccc(O)c(O)c2)cc(OC)c1OC (stereo not given)
active: all assays above

CNC(Cc1cc(OC)c(OC)c(OC)c1)c1ccc(O)c(O)c1 (stereo not given)
active: all assays above

COc1cc(C[C@@H]2NCCc3cc(O)c(O)cc32)cc(OC)c1OC (racemic)
active: all assays above
